Measured values as given in ChEMBL document CHEMBL1154881, “Synthesis and antimicrobial activities of novel 1,5-diaryl pyrazoles” (2010).
Converted amounts (≈) assume the structure as drawn.

How the values were obtained:
[1] = system: Staphylococcus aureus; test: Antibacterial activity against Staphylococcus aureus ATTC 25923 after 24 hrs by disk diffusion method; assay type: functional
How it was run: (§1)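 Disc diffusion, each concentration tested in triplicate on nutrient agar seeded separately with fresh bacteria. Incubation 37 °C, 24 h. Solvent and growth controls included. Zones of inhibition recorded. The K. pneumoniae strain was recultured.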

[2] = system: Escherichia coli; test: Antibacterial activity against Escherichia coli ATTC 25922 after 24 hrs by disk diffusion method; assay type: functional; how it was run: as §1
[3] = system: Pseudomonas aeruginosa; test: Antibacterial activity against Pseudomonas aeruginosa ATTC 27853 after 24 hrs by disk diffusion method; assay type: functional; how it was run: as §1
[4] = system: Klebsiella pneumoniae; test: Antibacterial activity against Klebsiella pneumoniae after 24 hrs by disk diffusion method; assay type: functional; how it was run: as §1
[5] = system: Staphylococcus aureus; test: Antibacterial activity against Staphylococcus aureus ATTC 25923 after 24 hrs by broth dilution method; assay type: functional; settings: ATTC 25923, 24 h
[6] = system: Escherichia coli; test: Antibacterial activity against Escherichia coli ATTC 25922 after 24 hrs by broth dilution method; assay type: functional; settings: ATTC 25922, 24 h
[7] = system: Klebsiella pneumoniae; test: Antibacterial activity against Klebsiella pneumoniae after 24 hrs by broth dilution method; assay type: functional
[8] = system: Trichophyton mentagrophytes; test: Antifungal activity against Trichophyton mentagrophytes after 3 to 4 days by serial plate dilution method; assay type: functional
How it was run: (§2)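 Sabouraud's agar (peptone 1 g, D-glucose 4 g, agar 2 g per 100 ml water, pH 5.7) plates were lawned with spore suspension (a loopful in 3 ml normal saline) and dried 1 h at 37 °C. Wells were punched and filled with compound in DMSO at 10–50 mg/ml, with a DMSO control. Plates in triplicate, 37 °C for 3–4 days.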

[9] = system: Talaromyces marneffei; test: Antifungal activity against Penicillium marneffei after 3 to 4 days by serial plate dilution method; assay type: functional; how it was run: as §2
[10] = system: Aspergillus flavus; test: Antifungal activity against Aspergillus flavus NCIM 524 after 3 to 4 days by serial plate dilution method; assay type: functional; how it was run: as §2
[11] = system: Aspergillus fumigatus; test: Antifungal activity against Aspergillus fumigatus NCIM 902 after 3 to 4 days by serial plate dilution method; assay type: functional; how it was run: as §2
[12] = system: Pseudomonas aeruginosa; test: Antibacterial activity against Pseudomonas aeruginosa ATTC 27853 after 24 hrs by broth dilution method; assay type: functional; settings: ATTC 27853, 24 h
[13] = system: Trichophyton mentagrophytes; test: Antifungal activity against Trichophyton mentagrophytes at 10 to 50 ug/ml after 3 to 4 days; assay type: functional
[14] = system: Talaromyces marneffei; test: Antifungal activity against Penicillium marneffei at 10 to 50 ug/ml after 3 to 4 days; assay type: functional
[15] = system: Klebsiella pneumoniae; test: Antibacterial activity against Klebsiella pneumoniae after 24 hrs by […]

Row | MIC [5] [µg/mL] | MIC [6] [µg/mL] | MIC [7] [µg/mL] | MIC [12] [µg/mL] | MIC [13] [µg/mL] | MIC [14] [µg/mL] | MIC [15] [µg/mL] | SMILES | inhibition zone (IZ) [1] [mm] | inhibition zone (IZ) [2] [mm] | inhibition zone (IZ) [3] [mm] | inhibition zone (IZ) [4] [mm] | inhibition zone (IZ) [8] [mm] | inhibition zone (IZ) [9] [mm] | inhibition zone (IZ) [10] [mm] | inhibition zone (IZ) [11] [mm]
1 | 12.5 (≈ 29.6 µM) | 50 (≈ 118 µM) | 50 (≈ 118 µM) |  |  |  |  | C#CCN1CCN(C(=O)c2cc(-c3ccc(Cl)cc3)n(-c3ccc(F)cc3)n2)CC1 | 18 | 18 | <10 | 17 | <10 | 18 | <10 | 19
2 | 12.5 (≈ 26.2 µM) | 12.5 (≈ 26.2 µM) |  | 50 (≈ 105 µM) | 12.5 (≈ 26.2 µM) | 12.5 (≈ 26.2 µM) | 12.5 (≈ 26.2 µM) | CS(=O)(=O)OC1CCN(C(=O)c2cc(-c3ccc(Cl)cc3)n(-c3ccc(F)cc3)n2)CC1 | 26 | 28 | 21 | 23 | 28 | 29 | 31 | 25
3 | 12.5 (≈ 28.3 µM) | 12.5 (≈ 28.3 µM) | 50 (≈ 113 µM) |  | 12.5 (≈ 28.3 µM) | 12.5 (≈ 28.3 µM) |  | CCOC(=O)c1sc(-c2cc(-c3ccc(Cl)cc3)n(-c3ccc(F)cc3)n2)nc1C | 16 | 18 | 19 | 19 | 20 | 19 | 22 | 18
